Source: PubChem BioAssay
UPR CHOP act = apoptotic UPR (CHOP) activation; 0.34% of 330,000 active; CHO-CHOP luciferase reporter, luminescence; percent of tunicamycin response over DMSO baseline; activation, % at 10 µM;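 active = at 10 µM dose, activation of 40% or more, normalized to positive control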;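 note: 100% = tunicamycin at 10 µg/mL and 0% = DMSO alone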
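measured by = luciferase luminescence | assay system = CHO-CHOP cells, stable luciferase reporter of PERK-eIF2a-CHOP signalling | amount = 500 reporter cells seeded per well | timing = 6 h compound exposure at 37 °C after overnight seeding | controls = positive tunicamycin 10 µg/mL, negative DMSO alone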
Bfl-1 A1 inh = inhibitors of the anti-apoptotic protein A1, read as caspase activation; AID 2462; MEF A1-2A-BIM cells, Caspase-Glo 3/7 luminescence, 3 h; percent of clofoctol response, vehicle zero; caspase activation, % (concentration not given with the values); 0.066% of 330,000 active;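 active = over half of replicate activation scores above 10%, or exactly half above 10 with the replicate mean above 10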
CHOP inhibitor = CHOP inhibition in unfolded protein response | inhibition, % at 10 µM | AID 2732 | 3.8% of 220,000 active | CHO-K1 CHOP-promoter luciferase, tunicamycin-induced, 15-18 h;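 active = compounds that reduced the stress-induced luciferase reporter signal by more than about 70% of percent inhibition, limit read from the data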;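 note: 0% = tunicamycin plus vehicle and 100% = wells without tunicamycin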
XBP1 UPR activ = activators of adaptive arm of unfolded protein response (XBP1) | activation, % at 20 µM | 0.33% of 330,000 active | CHO-XBP1 luciferase reporter, IRE1-XBP1 UPR activation, luminescence; percent of tunicamycin response, DMSO as zero;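 active = versus positive control, 20 µM dose yields 30% or more activation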;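 note: 100% = tunicamycin at 10 µg/mL and 0% = DMSO only wells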
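Material: CHO cell line with stable XBP1 luciferase reporter; buffer or medium: F12 medium containing 10% fetal bovine serum; compound: single point, 20 µM final compound, 1% DMSO; incubation: 6 h treatment, 37 °C; measured by: glow luminescence from Steady-Glo reagent; evaluation: activation, % of tunicamycin; control set: tunicamycin high, DMSO low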
Active calls of the source: *. Many of the other results were omitted from the sample, so hits are more common in it than they were.

Screening CCOc1ccccc1OCC(=O)NCc1ccco1 returned UPR CHOP act 0, Bfl-1 A1 inh 0, CHOP inhibitor 77* and XBP1 UPR activ 0.
`CC(=O)c1cc2c(cc1NC(=O)CN1CCCCCCC1)OCO2` gave UPR CHOP act 1, Bfl-1 A1 inh 1, CHOP inhibitor 85* and XBP1 UPR activ -2.
`COc1cccc(-c2sc3ccccc3c2-c2ccc(OCCN3CCCC3)cc2)c1` gave UPR CHOP act 3, Bfl-1 A1 inh 0 and XBP1 UPR activ 25.
`Cc1cccc(NC(=O)c2nc[nH]c2C(=O)N(C)Cc2ccccc2)c1` gave UPR CHOP act 4, Bfl-1 A1 inh 1 and XBP1 UPR activ 2.
`O=C(CCNS(=O)(=O)c1ccccc1F)OCc1ccccc1Cl` gave UPR CHOP act 1, Bfl-1 A1 inh 0 and XBP1 UPR activ -4.
O=C1OC(N2C(=O)CC[C@H]2C(=O)Nc2ccc3c(c2)OCO3)c2ccccc21 (stereo partly drawn) was read as UPR CHOP act -1, Bfl-1 A1 inh 0 and XBP1 UPR activ -1.
NS(=O)(=O)c1ccc(NC2=CC(=O)C(=O)c3ccccc32)cc1 was read as UPR CHOP act 16, Bfl-1 A1 inh 1 and XBP1 UPR activ 10.
`CC(C)(C)c1cccc(/C=N/O)c1O` gave UPR CHOP act 1, Bfl-1 A1 inh 1, CHOP inhibitor 75* and XBP1 UPR activ 3.
Screening Cc1cccc(Oc2ccc(N)cc2)c1 returned UPR CHOP act 0, Bfl-1 A1 inh 0, CHOP inhibitor -9 and XBP1 UPR activ 2.
CC(C)c1nc(Cl)c(C#N)c2c1CCCC2 was read as UPR CHOP act 0, Bfl-1 A1 inh 0, CHOP inhibitor 85* and XBP1 UPR activ 0.
CCOC(=O)c1ccc(S(=O)(=O)NCCNCc2ccccc2)cc1 was read as UPR CHOP act 0, Bfl-1 A1 inh 0 and XBP1 UPR activ -3.
Screening Nc1ccccc1C#CC(=O)c1ccccc1 returned UPR CHOP act -5, Bfl-1 A1 inh 1 and XBP1 UPR activ -8.
Screening O=C(Nc1ccc(Cl)cc1)/C(=C/c1ccc([N+](=O)[O-])cc1)c1nc2ccccc2s1 returned CHOP inhibitor 105*.
Screening CN(C(=O)c1cc(-c2ccccc2)on1)C1CCCCC1 returned UPR CHOP act 5, Bfl-1 A1 inh -1 and XBP1 UPR activ -5.
Screening COC(=O)c1ccc2c(=O)n(CCO)c(=S)[nH]c2c1 returned UPR CHOP act 1, Bfl-1 A1 inh 0, CHOP inhibitor -17 and XBP1 UPR activ -3.
COc1ccc(C)cc1N=Nc1ccc(O)c2ncccc12 was read as CHOP inhibitor 104*.
For Cc1ccc(-n2nnnc2C(Cl)c2nnnn2-c2ccc(C)cc2)cc1 the results were CHOP inhibitor 91*.
For Cc1ccc(NC2CCCCC2NS(=O)(=O)c2ccc(Cl)cc2)cc1 (stereo not drawn) the results were UPR CHOP act -1, Bfl-1 A1 inh 1, CHOP inhibitor 91* and XBP1 UPR activ -3.
`O=C1c2cccc3cccc(c23)C(=O)N1Cc1cccnc1` gave UPR CHOP act -1, Bfl-1 A1 inh -1, CHOP inhibitor -4 and XBP1 UPR activ -2.
Screening CCCCCOC(=O)c1ccc(NC(=O)c2ccco2)cc1 returned UPR CHOP act 1, Bfl-1 A1 inh -1, CHOP inhibitor 82* and XBP1 UPR activ -2.
Screening O=C1NC(=Nc2ccc3ccccc3c2)S/C1=C/c1ccco1 returned UPR CHOP act 2, Bfl-1 A1 inh 1, CHOP inhibitor 86* and XBP1 UPR activ 0.
Screening CN(Cc1ccccc1)C(=O)c1ccc(NC(=O)C2CCCN(C(=O)OC(C)(C)C)C2)cc1 (stereo not drawn) returned UPR CHOP act 2, Bfl-1 A1 inh 0 and XBP1 UPR activ -2.
Screening O=C(NCc1ccc2c(c1)OCO2)c1ccc(Br)cc1 returned UPR CHOP act 1, Bfl-1 A1 inh 0 and XBP1 UPR activ -2.
`Cc1ccc(Nc2cc(C)nn2-c2nc(C)cc(=O)[nH]2)cc1` gave UPR CHOP act 190*, Bfl-1 A1 inh -1 and XBP1 UPR activ -3.
Screening CCOc1ccccc1NC(=O)C(OC(=O)c1cnccn1)c1ccccc1 (stereo not drawn) returned UPR CHOP act 2, Bfl-1 A1 inh 1 and XBP1 UPR activ -3.
Screening CCOc1ccc(CCNC(=O)COC(=O)c2ccc(S(=O)(=O)N3CCCC3)cc2)cc1OCC returned UPR CHOP act -2, Bfl-1 A1 inh 0 and XBP1 UPR activ -4.
Screening CNc1ccc(Br)cc(C(=O)/C=C/c2ccc(OC)cc2OC)c1=O returned UPR CHOP act -5, Bfl-1 A1 inh 0, CHOP inhibitor -16 and XBP1 UPR activ -6.
For CCNc1nc(N2CCOCC2)nc(N(c2ccccc2)c2ccccc2)n1 the results were UPR CHOP act 0, Bfl-1 A1 inh -1, CHOP inhibitor 72* and XBP1 UPR activ 2.
CC(=O)c1nn(-c2cccc(Br)c2)cc1C(=O)c1ccccc1 was read as UPR CHOP act 0, Bfl-1 A1 inh 0, CHOP inhibitor 74* and XBP1 UPR activ 2.
Cc1c(Cl)cccc1NC(=S)N=Nc1c(O)n(CN2CCOCC2)c2ccccc12 was read as UPR CHOP act 14, Bfl-1 A1 inh 0, CHOP inhibitor 87* and XBP1 UPR activ 7.
Screening CCn1c(NC(=O)Nc2cccc(C)c2C)cc2sccc21 returned UPR CHOP act -2, Bfl-1 A1 inh 0, CHOP inhibitor 90* and XBP1 UPR activ -1.
`CCN1CCN(C(=O)c2cc3cc(F)ccc3[nH]2)CC1` gave UPR CHOP act 1, Bfl-1 A1 inh -1 and XBP1 UPR activ 4.
`C=C(C)c1cccc(C(C)(C)NC(=O)Nc2ccc(C)cn2)c1` gave UPR CHOP act 0, Bfl-1 A1 inh 0, CHOP inhibitor 49 and XBP1 UPR activ 0.
CN(C)CCN(C(=O)/C=C/c1cccs1)c1nc2c(F)cc(F)cc2s1 was read as UPR CHOP act -3, Bfl-1 A1 inh 17*, CHOP inhibitor 106* and XBP1 UPR activ -3.
Screening CC(C)(C)c1ccc(CSc2nnc(-c3ccccn3)n2Cc2ccco2)cc1 returned UPR CHOP act 1, Bfl-1 A1 inh -1, CHOP inhibitor 94* and XBP1 UPR activ 1.
